Results gathered from unrelated publications.
Read-out: cell growth or viability

`CNC(=O)c1cc(Oc2ccc(NC(=O)Nc3ccc(Cl)c(C(F)(F)F)c3)cc2)ccn1` gave a viability of 40.3% (HepG2; SRB; 100 µM, 48 h).
With `Cc1cc(Nc2ccc(C(=O)N/N=C/c3ccc(N(C)C)cc3)cc2)c2cccc(O)c2n1` the inhibition was 69.9% (Huh-7; MTT; 20 µM).
For `C[C@@H](NC(=O)[C@H](CCCCNC(=O)C(F)(F)F)NS(C)(=O)=O)C(=O)N[C@@H](CCCNC(=N)N)C(N)=O`, the EC50 was 3.68 to 46.1 µM (HEK-293T; MTT; 72 h).
The viability of `COc1ccc(NC(=O)c2c(Nc3ccccc3)sc(C(=O)NN=Cc3ccccc3)c2NC(C)=O)cc1` is reported as 60.2% (HepG2; SRB; 100 µM, 48 h).
`Cc1ccc(/C=N/NC(=O)c2ccc(Nc3cc(C)nc4c(O)cccc34)cc2)cc1` gave an inhibition of 62.5% (Huh-7; MTT; 20 µM).
`CC(C)C[C@H](NC(=O)[C@H](Cc1ccccc1)NC(=O)c1cnccn1)B(O)O` has an IC50 of 17 nM (NCI-H2009; ATP luminescence).
`COc1ccc(NC(=O)c2c(Nc3ccccc3)sc(C(=O)NN=Cc3ccc(C)cc3)c2NC(C)=O)cc1` gave a viability of 89.2% (HepG2; SRB; 0.1 µM, 48 h).
`CCOC(=O)c1ccc(-n2c(C)cc(/C=C/c3ccc(OCC)cc3)c(C#N)c2=O)cc1` gave a viability of 53.1% (HepG2; MTT; 50 µM, 24 h).
`COc1ccc(NC(=O)c2c(Nc3ccccc3)sc(C(=O)NN=Cc3cc(OC)c(OC)c(OC)c3)c2NC(C)=O)cc1` gave a viability of 89.2% (HepG2; SRB; 10 nM, 48 h).
For `CCOC(=O)c1ccc(-n2c(C)cc(/C=C/c3ccc(OC)cc3)c(C#N)c2=O)cc1`, the viability was 100% (HepG2; MTT; 1.56 µM, 24 h).
With `COc1ccc(NC(=O)c2c(Nc3ccccc3)sc(C#N)c2NC(=O)CNc2ccc([N+](=O)[O-])cc2)cc1` the viability was 75.2% (HepG2; SRB; 0.1 µM, 48 h).
For `Cc1c(NC(=O)c2ccc(C(C)(C)C)cc2)cccc1-c1cn(C)c(=O)c(Nc2ccc(C(=O)N3CCOCC3)cc2)n1`, the GI50 was over 10 µM (Ramos; 48 h).
With `CCOC(=O)c1ccc(-n2c(C)cc(C)c(C#N)c2=O)cc1` the viability was 100% (HepG2; MTT; 3.125 µM, 24 h).
With `Cc1cc(Nc2ccc(C(=O)N/N=C/c3cccs3)cc2)c2cccc(O)c2n1` the inhibition was 42.1% (Huh-7; MTT; 20 µM).
`COc1cc(Nc2nccc(-c3cnn4nc(OC)ccc34)n2)cc(C(F)(F)F)c1` gave an IC50 of 450 nM (NCI-H292; ATP luminescence).
With `COc1cc([C@@H]2c3cc4c(cc3[C@@H](O[C@@H]3O[C@@H]5CO[C@@H](C)O[C@H]5[C@H](O)[C@H]3O)[C@H]3COC(=O)[C@H]23)OCO4)cc(OC)c1O` the IC50 was 48400 nM (CCD-18Co; MTS; 24 h).
With `Cc1cc(Nc2ccc(C(=O)N/N=C/c3ccccc3)cc2)c2cccc(O)c2n1` the inhibition was 32.3% (Huh-7; MTT; 20 µM).
The CC50 of `CCOC(=O)c1sc(NCc2ncccn2)nc1-c1ccccn1` is reported as over 40 µM (Huh-7).
`CCOC(=O)c1ccc(NC(=O)C2=C3C(=Nc4ccccc43)NC2=O)cc1` gave a viability of 68.1% (HepG2; MTT; 12.5 µM, 24 h).
`COc1ccc(NC(=O)c2c(Nc3ccccc3)sc(C#N)c2NC(=O)CNc2ccccc2Cl)cc1` has a viability of 90.3% (HepG2; SRB; 100 µM, 48 h).
For `Cc1cc(Nc2ccc(C(=O)N/N=C/c3ccc[nH]3)cc2)c2cccc(O)c2n1`, the inhibition was 68.3% (Huh-7; MTT; 20 µM).
For `CO[C@]1(C(=O)N[C@@H](C)c2ccc(-n3cc(F)cn3)nc2)CC[C@H](c2nc(C)cc(Nc3cc(C)[nH]n3)n2)CC1`, the GI50 was over 10 µM (NCI-H292; ATP luminescence; 72 h).
For `C=CC(=O)N1CCC[C@@H](n2nc(-c3ccc(Oc4ccccc4)cc3)c3c(N)ncnc32)C1`, the GI50 was over 10 µM (Ramos; 48 h).
For `COc1ccc(NC(=O)c2c(Nc3ccccc3)sc(C#N)c2NC(=O)CNc2ccc(C)cc2)cc1`, the viability was 88.3% (HepG2; SRB; 10 nM, 48 h).
With `Cc1cc(Nc2ccc(C(=O)N/N=C/c3ccc(C)s3)cc2)c2cccc(O)c2n1` the inhibition was 43.3% (Huh-7; MTT; 20 µM).
The viability of `COc1ccc(NC(=O)c2c(Nc3ccccc3)sc(C(=O)NN=Cc3ccc(OC)c(O)c3)c2NC(C)=O)cc1` is reported as 63.7% (HepG2; SRB; 0.1 µM, 48 h).
The EC50 of `CCOCCOCCOCCNC(=S)NCCCC[C@H](NS(C)(=O)=O)C(=O)N[C@@H](C)C(=O)N[C@@H](CCCNC(=N)N)C(N)=O` is reported as over 100 µM (HEK-293T; MTT; 72 h).
`CCOC(=O)c1ccc(-n2c(-c3ccc(C)cc3)cc(-c3ccc(O)cc3)c(C#N)c2=O)cc1` gave a viability of 33.1% (HepG2; MTT; 25 µM, 24 h).
With `Cc1cc(Nc2ccc(C(=O)N/N=C/c3cc4ccccc4[nH]3)cc2)c2cccc(O)c2n1` the inhibition was 60.2% (Huh-7; MTT; 20 µM).
With `CCCCCCCCCCCCNC(=O)NCCCC[C@H](NS(C)(=O)=O)C(=O)N[C@H](C)C(=O)N[C@@H](CCCNC(=N)N)C(N)=O` the EC50 was 28.6 to 38 µM (HEK-293T; MTT; 72 h).
The inhibition of `Cc1cccc(/C=N/NC(=O)c2ccc(Nc3cc(C)nc4c(O)cccc34)cc2)n1` is reported as 53.1% (Huh-7; MTT; 20 µM).
The CC50 of `CCOCc1sc(NCc2ncccn2)nc1-c1ccccn1` is reported as over 40 µM (Huh-7).
